Data on 22 compounds can be found in ChEMBL document CHEMBL1124728, “Small peptide inhibitors of smooth muscle myosin light chain kinase” (J Med Chem, 1990).

In general, IC50 refers to the concentration needed to halve the response being measured. A high value points to a need for much substance. What is called inhibition is the drop in the measured response relative to a control, in per cent.

Assay [1] deals with T1, Myosin light chain kinase, smooth muscle (Gallus gallus, UniProt P11799). Nature of the assay: Inhibition of calmodulin-independent form of MLCK(myosin light chain kinase) from chicken gizzard. The method in brief:
(§1)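 Chicken gizzard MLCK made calmodulin-independent by limited trypsin digestion. It was started with ATP and stopped with HCl. Phosphate in substrate was counted on phosphocellulose filters. IC50 was read graphically from duplicates at four concentrations and reported as the mean, or as % inhibition at one concentration.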

The target in assay [2] is T1, Myosin light chain kinase, smooth muscle. The assay can be described thus: Inhibition of native form of MLCK myosin light chain kinase from chicken gizzard. In a few lines:
(§2)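 Native calmodulin-dependent gizzard MLCK, over 95% homogeneous, with 200 nM calmodulin, 1 mM EGTA and about 200 μM excess free Ca2+. Started with ATP and stopped with HCl; phosphocellulose filter counting. Graphical IC50 from duplicates at four concentrations, or % inhibition at a single concentration.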

Assay [3] addresses Myosin light chain kinase, smooth muscle (Gallus gallus) (UniProt P11799). As to conditions: 1000 uM.
Assay [4] has the same target. The assay can be described thus: Inhibition of native form of myosin light chain kinase at from chicken gizzard 100 uM. In a few lines:
as §2

Assay [5] has the same target. Nature of the assay: Inhibition of calmodulin-independent form of Myosin light chain kinase from chicken gizzard at 100 uM. Particulars: 300 uM, in the assay text read “at 300 uM” for “at 100 uM”. In a few lines: as §1
Assay [6] has the same target. Nature of the assay: Inhibition of native form of myosin light chain kinase from chicken gizzard at 1000 uM. The method in brief: as §2
Assay [7] has the same target. Nature of the assay: Rate of phosphate incorporation by myosin light chain kinase at 50 uM.
For assay [8], the target named is T1, Myosin light chain kinase, smooth muscle. Nature of the assay: Inhibition of native form of myosin light chain kinase from chicken gizzard. The method in brief: as §2
Assay [9] concerns the target Myosin light chain kinase, smooth muscle (Gallus gallus) (UniProt P11799). The assay can be described thus: Inhibition of calmodulin-independent form of Myosin light chain kinase from chicken gizzard at 300 uM. In a few lines:
as §1

The target is the same in assay [10]. The assay can be described thus: Inhibition of native form of myosin light chain kinase from chicken gizzard 1000 uM. In a few lines:
as §2

Starred links: 1 amine or outer side, 2 acyl side, 3 side chain; linkers in the order of their positions; H or OH if unused. Residues, ends and D or L forms follow the SMILES beside them. *: point of attachment. isoSer(2S) = O=C([C@@H](O)CN[*:1])[*:2]; NHCH2(2-pyridyl) = c1ccc(CN*)nc1; OBn = c1ccc(CO*)cc1

Myosin light chain kinase, smooth muscle (Gallus gallus), sequence (P11799 whole entry): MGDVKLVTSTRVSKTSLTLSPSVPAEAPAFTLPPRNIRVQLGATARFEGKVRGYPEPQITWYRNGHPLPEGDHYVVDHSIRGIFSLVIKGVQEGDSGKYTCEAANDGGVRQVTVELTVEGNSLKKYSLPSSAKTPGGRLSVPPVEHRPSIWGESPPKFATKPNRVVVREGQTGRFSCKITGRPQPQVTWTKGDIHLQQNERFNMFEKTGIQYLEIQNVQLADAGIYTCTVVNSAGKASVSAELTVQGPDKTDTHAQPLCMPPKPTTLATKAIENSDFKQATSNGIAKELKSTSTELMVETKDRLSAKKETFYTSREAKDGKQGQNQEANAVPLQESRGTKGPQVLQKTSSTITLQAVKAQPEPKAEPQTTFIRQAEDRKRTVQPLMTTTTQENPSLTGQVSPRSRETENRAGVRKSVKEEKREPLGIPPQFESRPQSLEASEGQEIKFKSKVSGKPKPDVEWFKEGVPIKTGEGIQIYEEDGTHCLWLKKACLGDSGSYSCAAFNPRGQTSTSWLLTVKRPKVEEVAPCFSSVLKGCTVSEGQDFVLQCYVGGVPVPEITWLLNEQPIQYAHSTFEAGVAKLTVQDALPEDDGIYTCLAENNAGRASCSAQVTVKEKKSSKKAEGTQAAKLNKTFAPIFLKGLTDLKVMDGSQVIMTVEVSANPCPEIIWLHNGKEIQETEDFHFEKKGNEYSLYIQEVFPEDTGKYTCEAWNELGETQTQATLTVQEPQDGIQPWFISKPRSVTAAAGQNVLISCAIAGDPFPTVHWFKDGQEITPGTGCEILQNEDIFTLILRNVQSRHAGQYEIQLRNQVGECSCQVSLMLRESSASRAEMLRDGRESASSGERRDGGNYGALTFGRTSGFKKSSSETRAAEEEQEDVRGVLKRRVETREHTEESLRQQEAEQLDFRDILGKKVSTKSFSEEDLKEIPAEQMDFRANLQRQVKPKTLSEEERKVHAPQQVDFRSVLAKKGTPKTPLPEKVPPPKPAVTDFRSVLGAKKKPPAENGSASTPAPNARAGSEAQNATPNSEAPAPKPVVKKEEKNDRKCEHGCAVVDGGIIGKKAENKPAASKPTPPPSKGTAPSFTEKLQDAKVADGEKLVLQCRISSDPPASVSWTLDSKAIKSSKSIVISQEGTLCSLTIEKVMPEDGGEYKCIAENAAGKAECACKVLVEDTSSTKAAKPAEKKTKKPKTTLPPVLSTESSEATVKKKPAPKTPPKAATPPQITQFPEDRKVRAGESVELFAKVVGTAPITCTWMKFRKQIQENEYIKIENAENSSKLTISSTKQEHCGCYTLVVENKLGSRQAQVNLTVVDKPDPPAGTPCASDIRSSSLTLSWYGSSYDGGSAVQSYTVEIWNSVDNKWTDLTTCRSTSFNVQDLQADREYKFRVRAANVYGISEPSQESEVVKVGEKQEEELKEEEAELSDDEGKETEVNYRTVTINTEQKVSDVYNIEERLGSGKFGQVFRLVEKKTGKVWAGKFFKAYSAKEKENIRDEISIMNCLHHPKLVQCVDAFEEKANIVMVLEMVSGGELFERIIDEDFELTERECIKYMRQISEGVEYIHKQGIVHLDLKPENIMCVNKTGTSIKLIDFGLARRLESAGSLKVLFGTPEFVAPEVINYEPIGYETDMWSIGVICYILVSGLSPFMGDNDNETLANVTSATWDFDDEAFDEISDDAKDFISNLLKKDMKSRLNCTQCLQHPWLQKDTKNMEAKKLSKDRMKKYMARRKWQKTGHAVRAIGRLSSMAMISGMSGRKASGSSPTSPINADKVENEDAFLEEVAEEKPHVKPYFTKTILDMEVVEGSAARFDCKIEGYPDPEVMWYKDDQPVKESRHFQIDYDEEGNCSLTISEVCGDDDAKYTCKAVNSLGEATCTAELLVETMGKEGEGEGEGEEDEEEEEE
T1 sequence (P11799 whole entry): as above

For `CC(C)[C@H](NC(=O)[C@H](CC(N)=O)NC(=O)[C@@H](N)CO)C(=O)N[C@@H](Cc1ccccc1)C(=O)N[C@@H](C)C(=O)OCc1ccccc1`, the IC50 turned out to be 21 µM in assay [1] and 28 µM in [2]. This compound yielded a Rate in [3] of 0.017 pM/min. On to `CC(C)[C@@H](NC(=O)[C@H](CC(N)=O)NC(=O)[C@@H](N)CO)C(=O)N[C@@H](Cc1ccccc1)C(=O)N[C@@H](C)C(=O)OCc1ccccc1`, for which the inhibition in assay [4] is 0%. As for `CC(C)[C@H](NC(=O)[C@@H](/C=C/[C@@H](N)CO)CC(N)=O)C(=O)N[C@@H](Cc1ccccc1)C(=O)N[C@@H](C)C(=O)NCc1ccccc1`, in assay [5], the inhibition is 0%. `CC(C)[C@H](NC(=O)[C@@H](CC(N)=O)NC(=O)[C@@H](N)CO)C(=O)N[C@@H](Cc1ccccc1)C(=O)N[C@@H](C)C(=O)OCc1ccccc1` gave an inhibition in assay [4] of 0%. The compound `CC(C)[C@H](NC(=O)[C@H](CC(N)=O)NC[C@@H](N)CO)C(=O)N[C@@H](Cc1ccccc1)C(=O)N[C@@H](C)C(=O)NCc1ccccc1` registered an inhibition in assay [5] of 0%.

For the compound `CC(C)[C@H](NC[C@H](CC(N)=O)NC(=O)[C@@H](N)CO)C(=O)N[C@@H](Cc1ccccc1)C(=O)N[C@@H](C)C(=O)OCc1ccccc1`, in assay [5], the inhibition was determined as 33%. Regarding `C[C@H](NC(=O)[C@@H](N)Cc1ccccc1)C(=O)OCc1ccccc1`, the inhibition in assay [6] was determined as 0%. Consider `CC(C)[C@H](NC(=O)[C@H](CC(N)=O)NC(=O)CN)C(=O)N[C@@H](Cc1ccccc1)C(=O)N[C@@H](C)C(=O)OCc1ccccc1` (H-GNVFA-OBn), for which the inhibition in assay [4] was found to be 37%.

Compound `CC(C)[C@H](NC(=O)[C@H](CC(N)=O)NC(=O)[C@H](CO)NC(=O)[C@@H](NC(=O)[C@H](C)NC(=O)[C@H](CCCN=C(N)N)NC(=O)[C@H](CCC(N)=O)NC(=O)[C@@H]1CCCN1C(=O)[C@H](CCCN=C(N)N)NC(=O)[C@H](CCCCN)NC(=O)[C@@H](N)CCCCN)[C@@H](C)O)C(=O)N[C@@H](Cc1ccccc1)C(=O)N[C@@H](CO)C(N)=O` (H-KKRPQRATSNVFS-NH2) gave a Rate in assay [7] of 45 pmol/min. Regarding `CC(C)[C@H](NC(=O)[C@@H](N)CC(N)=O)C(=O)N[C@@H](Cc1ccccc1)C(=O)N[C@@H](C)C(=O)OCc1ccccc1` (H-NVFA-OBn), the midpoint of inhibition in assay [8], the IC50, lay at 800 µM.

On to `CC(C)[C@H](NC(=O)[C@H](CC(=O)O)NC(=O)[C@@H](N)CO)C(=O)N[C@@H](Cc1ccccc1)C(=O)N[C@@H](C)C(=O)OCc1ccccc1` (H-SDVFA-OBn), for which the inhibition in assay [4] turned out to be 0%. Same read-out and setting: with `CC(C)[C@H](NC(=O)[C@H](Cc1c[nH]cn1)NC(=O)[C@@H](N)CO)C(=O)N[C@@H](Cc1ccccc1)C(=O)N[C@@H](C)C(=O)OCc1ccccc1` (H-SHVFA-OBn) the figure was 0%.

Take `C[C@H](NC(=O)[C@H](Cc1ccccc1)NC(=O)CNC(=O)[C@H](CC(N)=O)NC(=O)[C@@H](N)CO)C(=O)OCc1ccccc1` (H-SNGFA-OBn): the inhibition in assay [5] came out at 17%. Consider `CC(C)[C@H](NC(=O)[C@H](CC(N)=O)NC(=O)[C@@H](N)CO)C(=O)N[C@@H](Cc1ccccc1)C(=O)N[C@@H](C)C(N)=O` (H-SNVFA-NH2), for which the inhibition in assay [9] came out at 0%. `CC(C)[C@H](NC(=O)[C@H](CC(N)=O)NC(=O)[C@@H](N)CO)C(=O)N[C@@H](Cc1ccccc1)C(=O)N[C@@H](C)C(=O)O` (H-SNVFA-OH) returned an inhibition in assay [5] of 0%. For the compound `COC(=O)[C@H](C)NC(=O)[C@H](Cc1ccccc1)NC(=O)[C@@H](NC(=O)[C@H](CC(N)=O)NC(=O)[C@@H](N)CO)C(C)C` (H-SNVFA-OMe), the inhibition in assay [9] stood at 0%. For `CC(C)[C@H](NC(=O)[C@H](CC(N)=O)NC(=O)[C@@H](N)CO)C(=O)N[C@@H](Cc1ccccc1)C(=O)N[C@@H](C)C(=O)NCc1ccccn1` (H-SNVFA-{NHCH2(2-pyridyl)}), the inhibition in assay [5] amounted to 5%; in [6], 0%. Take `CC(C)[C@H](NC(=O)[C@H](CCC(N)=O)NC(=O)[C@@H](N)CO)C(=O)N[C@@H](Cc1ccccc1)C(=O)N[C@@H](C)C(=O)OCc1ccccc1` (H-SQVFA-OBn): the inhibition in [4] was 32%. With `CC(C)[C@H](NC(=O)[C@H](CO)NC(=O)[C@@H](N)CO)C(=O)N[C@@H](Cc1ccccc1)C(=O)N[C@@H](C)C(=O)OCc1ccccc1` (H-SSVFA-OBn), the inhibition in [4] amounted to 15%. The compound `CC(C)[C@H](NC(=O)[C@H](CC(N)=O)NC(=O)[C@@H](N)CO)C(=O)OCc1ccccc1` (H-Ser-Asn-Val-OBn) gave an inhibition in assay [10] of 0%.

In [8], `CC(C)[C@H](N)C(=O)N[C@@H](Cc1ccccc1)C(=O)N[C@@H](C)C(=O)OCc1ccccc1` (H-Val-Phe-Ala-OBn) registered a 50% inhibitory concentration (IC50) of 1000 µM. The compound `CC(C)[C@H](NC(=O)[C@H](CC(N)=O)NC(=O)[C@@H](O)CN)C(=O)N[C@@H](Cc1ccccc1)C(=O)N[C@@H](C)C(=O)OCc1ccccc1` ({isoSer(2S)}-NVFA-OBn) gave an inhibition in [4] of 14%.
